# Source: ChEMBL document CHEMBL3808334, “Synthesis and in vitro evaluation of novel triazine analogues as anticancer agents and their interaction studies with bovine serum albumin” (Eur J Med Chem, 2016)
# Columns and labels:
# [1] = Growth inhibition of human RPMI8226 cells assessed as cell growth at 10^-6 M incubated for 48 hrs by sulforhodamine B assay; assay type: functional; settings: RPMI-8226, 48 h, read-out: Activity
# [2] = molecular target: Albumin (Bos taurus, UniProt P02769); experiment: Binding affinity to bovine serum albumin assessed as binding constant in absorption spectra by Benesie-Hildebrand plot analysis; assay type: ADME; settings: cattle, isolated protein
# Sequence of Albumin (P02769 whole entry): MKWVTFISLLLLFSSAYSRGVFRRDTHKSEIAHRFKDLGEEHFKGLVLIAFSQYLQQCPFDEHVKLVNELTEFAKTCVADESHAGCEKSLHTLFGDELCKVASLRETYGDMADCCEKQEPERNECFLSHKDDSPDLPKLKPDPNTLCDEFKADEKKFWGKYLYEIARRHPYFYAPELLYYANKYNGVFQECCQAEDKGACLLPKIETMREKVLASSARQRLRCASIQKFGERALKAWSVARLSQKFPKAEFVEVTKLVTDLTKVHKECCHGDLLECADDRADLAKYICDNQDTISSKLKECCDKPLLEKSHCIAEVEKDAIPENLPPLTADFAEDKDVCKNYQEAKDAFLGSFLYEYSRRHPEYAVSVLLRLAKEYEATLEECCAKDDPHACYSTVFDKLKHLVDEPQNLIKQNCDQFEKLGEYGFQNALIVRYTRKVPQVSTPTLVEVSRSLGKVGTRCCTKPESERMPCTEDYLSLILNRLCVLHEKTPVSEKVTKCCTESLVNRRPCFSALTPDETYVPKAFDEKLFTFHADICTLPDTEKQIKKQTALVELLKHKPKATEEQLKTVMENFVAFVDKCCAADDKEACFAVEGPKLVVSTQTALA
# Summary of the method: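 BSA, 10 µM, in 0.1 M phosphate buffer pH 7.4, titrated with compound (0–20 µM per the figure; diluted from 10⁻³ mol L⁻¹ DMSO stocks). Run at 300 K in a 1 cm quartz cell. UV spectra taken 200–800 nm after 5 min equilibration; fluorescence excited at 280 nm, emission 351 nm, slit 10 nm. K is the intercept/slope ratio of a linear fit of 1/(A₀−A) or 1/(F₀−F) vs 1/[compound].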
# [3] = Growth inhibition of human TK10 cells incubated for 48 hrs by sulforhodamine B assay; assay type: functional; settings: TK-10, 48 h
# Summary of the method: (§1)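 Cells were plated at 5,000–40,000 per well according to doubling time and preincubated 24 h at 37 °C in 5% CO2; time-zero plates were then TCA-fixed. Five concentrations (10-fold or ½-log dilutions, DMSO stock) were incubated 48 h. Cells were TCA-fixed, stained with 0.4% SRB and read at 515 nm. GI50 was taken where [(Ti−Tz)/(C−Tz)]×100 = 50.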
# [4] = Growth inhibition of human SNB19 cells assessed as cell growth at 10 uM incubated for 48 hrs by sulforhodamine B assay; assay type: functional; settings: SNB-19, 48 h, read-out: Activity
# [5] = system: NCI-H226; experiment: Growth inhibition of human NCI-H226 cells assessed as cell growth at 10^-5 M incubated for 48 hrs by sulforhodamine B assay; assay type: functional; settings: NCI-H226, 48 h, read-out: Activity
# [6] = system: SR; experiment: Growth inhibition of human SR cells assessed as cell growth at 10^-4 M incubated for 48 hrs by sulforhodamine B assay; assay type: functional; settings: read-out: Activity
# [7] = system: Malme-3M; experiment: Growth inhibition of human MALME-3M cells assessed as cell growth at 10^-8 M incubated for 48 hrs by sulforhodamine B assay; assay type: functional; settings: read-out: Activity
# [8] = Growth inhibition of human OVCAR5 cells assessed as cell growth at 10^-6 M incubated for 48 hrs by sulforhodamine B assay; assay type: functional; settings: OVCAR-5, 48 h, read-out: Activity
# [9] = system: MDA-MB-435; experiment: Growth inhibition of human MDA-MB-435 cells assessed as cell growth at 10^-5 M incubated for 48 hrs by sulforhodamine B assay; assay type: functional; settings: MDA-MB-435, 48 h, read-out: Activity
# [10] = Growth inhibition of human RPMI8226 cells assessed as cell growth at 10^-7 M incubated for 48 hrs by sulforhodamine B assay; assay type: functional; settings: RPMI-8226, 48 h, read-out: Activity
# [11] = Growth inhibition of human OVCAR4 cells incubated for 48 hrs by sulforhodamine B assay; assay type: functional; settings: OVCAR-4, 48 h; summary of the method: as §1
# [12] = Growth inhibition of human HL-60(TB) cells assessed as cell growth at 10^-5 M incubated for 48 hrs by sulforhodamine B assay; assay type: functional; settings: HL-60, 48 h, read-out: Activity
# Summary of the method: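 Cells plated at 5,000–40,000/well according to doubling time and preincubated 24 h at 37 °C, 5% CO₂, with time-zero plates TCA-fixed. Drugs were kept as DMSO concentrates at 400× the top concentration and diluted in medium with 50 µg/ml gentamicin. Five 10-fold or ½-log dilutions were run for 48 h, followed by SRB staining and A515. Percent growth = (Ti−Tz)/(C−Tz)×100, or (Ti−Tz)/Tz×100 when Ti<Tz.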
# [13] = Growth inhibition of human COLO205 cells assessed as cell growth at 10^-8 M incubated for 48 hrs by sulforhodamine B assay; assay type: functional; settings: COLO 205, 48 h, read-out: Activity
# Summary of the method: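 Cells seeded at 5,000–40,000/well according to doubling time and preincubated 24 h at 37 °C, 5% CO2. Time-zero plates were TCA-fixed. DMSO concentrate was diluted in medium with 50 µg/ml gentamicin to give five concentrations (10-fold or ½ log steps), then exposed 48 h. Cells were TCA-fixed, stained with 0.4% SRB and read at 515 nm. Percent growth was taken against time-zero and control; GI50, TGI and LC50 derived.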
# [14] = Growth inhibition of human UACC62 cells assessed as cell growth at 10^-6 M incubated for 48 hrs by sulforhodamine B assay; assay type: functional; settings: UACC-62, 48 h, read-out: Activity
# [15] = system: NCI/ADR-RES; experiment: Growth inhibition of human NCI/ADR-RES cells incubated for 48 hrs by sulforhodamine B assay; assay type: functional; summary of the method: as §1
# [16] = Growth inhibition of human breast cancer cells incubated for 48 hrs by sulforhodamine B assay; assay type: functional; settings: Cancer cell lines
# [17] = system: ACHN; experiment: Growth inhibition of human ACHN cells incubated for 48 hrs by sulforhodamine B assay; assay type: functional
# Summary of the method: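 Five-dose assay: five concentrations from 10-fold or ½-log serial dilutions. Cells are plated at 5,000–40,000 per well according to doubling time, grown 24 h, then exposed 48 h at 37 °C, 5% CO₂. Fixed with cold 50% TCA (final addition) for 60 min at 4 °C and stained with 0.4% SRB in 1% acetic acid. Bound dye is solubilized in 10 mM Tris base and read at 515 nm. GI₅₀ is where [(Ti−Tz)/(C−Tz)]×100 = 50, with a time-zero plate as Tz.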
# [18] = system: MDA-MB-435; experiment: Growth inhibition of human MDA-MB-435 cells assessed as cell growth at 10^-8 M incubated for 48 hrs by sulforhodamine B assay; assay type: functional; settings: MDA-MB-435, 48 h, read-out: Activity
# [19] = system: MCF7; experiment: Growth inhibition of human MCF7 cells assessed as cell growth at 10^-8 M incubated for 48 hrs by sulforhodamine B assay; assay type: functional; settings: MCF7, 48 h, read-out: Activity
# [20] = system: NCI-H522; experiment: Growth inhibition of human NCI-H522 cells incubated for 48 hrs by sulforhodamine B assay; assay type: functional; settings: NCI-H522, 48 h; summary of the method: as §1
# [21] = read-out: LC50 (the source's name)
# [22] = read-out: pLC50 (the source's name) (converted)
structure (smiles),measurement,setting,value
Fc1ccc(-c2nc(Nc3ccc(-c4nc5ccccc5[nH]4)cc3)nc(N3CCOCC3)n2)cc1,growth at 1 µM,[1],77%
same,K,[2],1 ×10⁵ /M
same,GI50,[3]; read-out: GI50,2.91 µM
same,CC50,[3]; [21],> 100 µM
same,TGI,[3]; read-out: TGI,8.54 µM
same,GI50,[3]; read-out: pGI50 (converted),2.88 µM
same,CC50,[3]; [22],> 100 µM
same,TGI,[3]; read-out: pTGI (converted),8.51 µM
same,growth at 10 µM,[4],17.5%
same,growth at 10 µM,[5],-8%
same,growth at 100 µM,[6],1%
same,growth at 0.01 µM,[7],96%
same,growth at 1 µM,[8],92%
same,growth at 10 µM,[9],-62%
same,growth at 0.1 µM,[10],99%
same,GI50,[11]; read-out: GI50,3.13 µM
same,CC50,[11]; [21],> 100 µM
same,TGI,[11]; read-out: TGI,13 µM
same,GI50,[11]; read-out: pGI50 (converted),3.16 µM
same,CC50,[11]; [22],> 100 µM
same,TGI,[11]; read-out: pTGI (converted),13.2 µM
same,growth at 10 µM,[12],-27%
same,growth at 0.01 µM,[13],100%
same,growth at 1 µM,[14],86%
same,GI50,[15]; read-out: GI50,3.18 µM
same,CC50,[15]; [21],> 100 µM
same,TGI,[15]; read-out: TGI,26.7 µM
same,GI50,[15]; read-out: pGI50 (converted),3.16 µM
same,CC50,[15]; [22],> 100 µM
same,TGI,[15]; read-out: pTGI (converted),26.9 µM
same,GI50,[16],2.09 µM
same,TGI,[16],5.55 µM
same,CC50,[16]; [21],> 100 µM
same,GI50,[17]; read-out: GI50,2.55 µM
same,CC50,[17]; [21],> 100 µM
same,TGI,[17]; read-out: TGI,> 100 µM
same,GI50,[17]; read-out: pGI50 (converted),2.57 µM
same,CC50,[17]; [22],> 100 µM
same,TGI,[17]; read-out: pTGI (converted),> 100 µM
same,growth at 0.01 µM,[18],99%
same,growth at 0.01 µM,[19],94%
same,GI50,[20]; read-out: GI50,2.36 µM
same,CC50,[20]; [21],> 100 µM
same,TGI,[20]; read-out: TGI,5.85 µM
same,GI50,[20]; read-out: pGI50 (converted),2.34 µM
same,CC50,[20]; [22],> 100 µM
same,TGI,[20]; read-out: pTGI (converted),5.89 µM
